Published values of several laboratories.
Lines come from different studies, so protocols differ.
Target: Serine/threonine-protein kinase DCLK2 (DCLK2, Homo sapiens, UniProt Q8N568)
Sequence (Q8N568 1-766, as in one of the studies): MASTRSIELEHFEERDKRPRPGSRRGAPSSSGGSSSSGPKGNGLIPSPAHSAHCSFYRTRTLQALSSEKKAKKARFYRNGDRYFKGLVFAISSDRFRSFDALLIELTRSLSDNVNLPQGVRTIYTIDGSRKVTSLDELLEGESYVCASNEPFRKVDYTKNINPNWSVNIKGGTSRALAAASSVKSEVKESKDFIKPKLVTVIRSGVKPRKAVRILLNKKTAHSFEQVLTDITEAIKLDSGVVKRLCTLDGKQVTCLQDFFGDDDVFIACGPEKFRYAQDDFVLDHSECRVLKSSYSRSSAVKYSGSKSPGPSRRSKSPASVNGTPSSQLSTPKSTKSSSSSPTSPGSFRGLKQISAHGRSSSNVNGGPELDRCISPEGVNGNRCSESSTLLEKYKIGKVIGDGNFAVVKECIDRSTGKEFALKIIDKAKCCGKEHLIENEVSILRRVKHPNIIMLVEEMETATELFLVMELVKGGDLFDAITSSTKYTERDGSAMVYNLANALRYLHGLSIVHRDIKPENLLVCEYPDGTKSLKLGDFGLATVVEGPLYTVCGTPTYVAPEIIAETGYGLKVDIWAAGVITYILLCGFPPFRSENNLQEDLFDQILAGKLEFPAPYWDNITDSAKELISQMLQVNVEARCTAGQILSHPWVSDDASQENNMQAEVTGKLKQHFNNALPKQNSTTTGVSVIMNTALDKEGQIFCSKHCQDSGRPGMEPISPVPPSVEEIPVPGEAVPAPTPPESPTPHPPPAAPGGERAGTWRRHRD

Structure (SMILES) | assay | setting | quantity | result
Cc1cnc(NC2CCOCC2)nc1-n1cnc(C(=O)NC(CN)c2cc(F)cc(Cl)c2)c1 (centres unmarked) | enzyme activity, inhibitor, radiometric | 1 µM | remaining activity | 83%
Cn1nc(C(=O)NCc2ccc(C(=O)O)cc2)cc1-c1ccc2[nH]ccc2c1 | cell-free assay, competition with immobilised ligand | 0.1 µM | remaining binding | 92%
CCN(CC)CCNC(=O)c1c(C)[nH]c(/C=C2\C(=O)Nc3ccc(F)cc32)c1C | enzyme activity, inhibitor | 10 µM | inhibition | 69%
Cc1noc([C@H]2C[C@@H](c3ccc(C(F)(F)F)cc3)CN(C(=O)N3CCS(=O)(=O)C3)C2)n1 | cell-free assay, competition with immobilised ligand | 1 µM | remaining binding | 100%
CCN(CC)c1ccc(C2=NNC(=O)CC2C)cc1[N+](=O)[O-] (centres unmarked) | enzyme activity, inhibitor | 10 µM | remaining activity | 102%
COc1cc(Cl)c(C(=O)N[C@@H](CN[C@H]2CC[C@@H](N)CC2)Cc2ccc(C#N)cc2)cc1-c1ccc(CN[C@H](C)c2ccc(C)cc2)o1 | enzyme activity, inhibitor | 1 µM | remaining activity | 96%
CCCS(=O)(=O)Nc1ccc(F)c(C(=O)c2c[nH]c3ncc(-c4ccc(Cl)cc4)cc23)c1F | enzyme activity, inhibitor | 1 µM | inhibition | < 10%
CO[C@H]1CC[C@H](CNc2ccc(S(=O)(=O)NC(=O)c3ccc(N4CCN(CC5=C(c6ccc(Cl)cc6)CC(C)(C)CC5)CC4)cc3Oc3cnc4[nH]ccc4c3)cc2[N+](=O)[O-])CC1 | cell-free assay, competition with immobilised ligand | 1 µM | remaining binding | 100%
O=C(Nc1cnn(-c2csc(C(=O)NC3COC3)c2)c1)Nc1ccccc1Cl | enzyme activity, inhibitor | 5 µM | remaining activity | 99.9%
CNC(=O)c1cc(Oc2ccc(NC(=O)Nc3ccc(Cl)c(C(F)(F)F)c3)cc2)ccn1 | cell-free assay | 0.5 µM | remaining signal | 102%
CNC(=O)Nc1ccc2c(c1)[C@@]1(CC2)OC(=O)N(CC(=O)N(Cc2ccc(F)cc2)[C@@H](C)C(F)(F)F)C1=O | cell-free assay, competition with immobilised ligand | 1 µM | remaining binding | 89%
CNc1cccc2cc(C(=O)Nc3ccc(C(=O)O)cc3)c(=O)[nH]c12 | enzyme activity, inhibitor | 10 µM | inhibition | -1.4%
Nc1ncnc2occ(-c3ccc(NC(=O)Nc4cc(C(F)(F)F)ccc4F)cc3)c12 | cell-free assay, inhibitor | 20 µM | remaining signal | 100%
CC(C)(C)c1nc2c(s1)c1nc(N)ncc1c1ccc(NS(=O)(=O)c3c(F)cccc3F)c(F)c12 | enzyme activity, inhibitor, radiometric | 1 µM | remaining activity | 90%
COc1cc2ncnc(Nc3ccc(Oc4ccccc4)cc3C)c2cc1OC | enzyme activity, inhibitor | 1 µM | inhibition | 1%
Cc1nccc(COC(=O)N2C[C@@H]3[C@@H](CNC(=O)c4ccc5[nH]nnc5c4)[C@@H]3C2)n1 | cell-free assay, competition with immobilised ligand | 1 µM | remaining binding | 100%
Cn1cncc1C1=CN(c2ncnc3[nH]cnc23)CCS1 | enzyme activity, inhibitor, radiometric | 2 µM | inhibition | 14.2%
N#Cc1ccc(Nc2ccc3[nH]c(=O)[nH]c3c2)c(Cl)c1 | cell-free assay, competition with immobilised ligand | 1 µM | remaining binding | 100%
O=C1NC(=O)c2cc(Nc3ccc(F)cc3)c(Nc3ccc(F)cc3)cc21 | cell-free assay | 0.5 µM | remaining signal | 100%
CCCOc1ccc(OC)c(F)c1C(=O)c1ccc(C(=O)N[C@@H]2CNC[C@H]2NC(=O)c2ccc3[nH]ncc3c2)cc1 | enzyme activity, inhibitor | 10 µM | remaining activity | 33%
CCCOc1ccc([C@H]2[C@H](C(=O)O)[C@@H](c3ccc4c(c3)OCO4)CN2CC(=O)Nc2c(CC)cccc2CC)cc1 | cell-free assay, competition with immobilised ligand | 1 µM | remaining binding | 77%
Cc1ccc(Nc2nccc(N(C)c3ccc4c(C)n(C)nc4c3)n2)cc1S(N)(=O)=O | enzyme activity, inhibitor | 10 µM | inhibition | -19%
Cc1ccc(NC(=O)c2ccc(CN3CCN(C)CC3)cc2)cc1Nc1nc(-c2cccnc2)cs1 | cell-free assay | 0.5 µM | remaining signal | 102%
